VIM-2 inhibitor: inhibitors of Pseudomonas aeruginosa VIM-2 metallo-beta-lactamase; purified VIM-2, nitrocefin hydrolysis, epi-absorbance fluorescence; inhibition, % at 5.6 µM; hit rate 0.89% among 290,000; AID 1527;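 active means inhibition above the mean of all tested compounds plus 3 SD, cutoff set per screening run, cut at about 7.5% in these data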;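 further: red hydrolysis product quenches plate fluorescence so inhibitors raise well fluorescence; 0% = enzyme with DMSO and 100% = DMSO without enzyme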
IMP-1 inh: inhibitors of Pseudomonas aeruginosa IMP-1 metallo-beta-lactamase. purified IMP-1, nitrocefin hydrolysis, epi-absorbance fluorescence. hit rate 0.45% among 290,000. inhibition, % at 5.6 µM;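 active means inhibition above the mean plus 3 SD of all compounds in the same screening run, cut at about 4.5% in these data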;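 further: 0% = IMP-1 with DMSO and 100% = DMSO wells lacking enzyme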
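Assay system: purified IMP-1; Quantity: IMP-1 0.2 nM before substrate addition; Medium: HEPES buffer pH 7.1 with ZnSO4 and Brij 35; Incubation: 15 min enzyme–compound preincubation, then 25 min nitrocefin reaction, 25 °C; Signal: fluorescence quenching readout, ex 480/em 530 nm; Controls: DMSO with and without IMP-1; Repeats: singlicate testing.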
HGIII-sPLA2 inh: Blocks human group III sPLA2 activity. AID 743126. QFRET BODIPY PC-A2 liposome hydrolysis, fluorescence. hit rate 0.56% among 370,000. inhibition, % at 12.2 µM. Q9NZ20;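 active means inhibition above mean plus 3 SD of compounds lying within the high and low control bounds, cut at about 19% in these data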;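 further: 0% = median of test compound wells and 100% = no enzyme DMSO wells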
PfM18AAP inh-1: PfM18AAP enzyme inhibition | recombinant PfM18AAP, H-Glu-NHMec fluorogenic cleavage | inhibition, % at 7.35 µM | hit rate 1.2% among 290,000 | AID 1822;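 active means inhibition above the campaign mean inhibition over all tested compounds plus 3 SD, cut at about 28% in these data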;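 further: 0% = plate median of test compound wells and 100% = 2 mM ZnCl2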
PfM18AAP inh-2: PfM18AAP inhibition, confirmation; shares compounds with PfM18AAP inh-1; recombinant PfM18AAP, H-Glu-NHMec fluorogenic cleavage; inhibition, % at 7.35 µM; hit rate 28% among 2,400; AID 2170;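 active means mean inhibition over replicate wells above the hit cutoff set for the earlier primary screen, cut at about 29% in these data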;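 further: 0% = median of test compound wells and 100% = 2 mM ZnCl2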
CTSL1 counter: Cathepsin L (human) inhibition, confirmation | shares compounds with PfM18AAP inh-1 | purified cathepsin L1, Z-Leu-Arg-MCA fluorescence | inhibition, % at 5.96 µM | 2,400 tested, under 10 active | AID 2178;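 active means average inhibition across replicates above the hit cutoff set in the earlier primary screen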;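 further: 0% = median of test compound wells and 100% = Z-Phe-Ala-diazomethylketone 1 µM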
Target sequence (P07711 whole entry, looked up): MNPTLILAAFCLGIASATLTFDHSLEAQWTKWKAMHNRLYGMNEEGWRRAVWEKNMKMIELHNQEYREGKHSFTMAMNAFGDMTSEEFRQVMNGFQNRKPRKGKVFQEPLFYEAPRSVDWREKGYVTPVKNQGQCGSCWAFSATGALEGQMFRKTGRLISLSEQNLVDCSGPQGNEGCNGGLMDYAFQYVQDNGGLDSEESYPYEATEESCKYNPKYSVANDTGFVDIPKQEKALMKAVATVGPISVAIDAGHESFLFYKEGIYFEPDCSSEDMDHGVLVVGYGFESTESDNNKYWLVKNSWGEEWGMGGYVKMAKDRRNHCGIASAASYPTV
hGIII sPLA2 conf: human GIII-sPLA2 inhibition, confirmation; shares compounds with HGIII-sPLA2 inh; recombinant hGIII-sPLA2, BODIPY PC-A2 QFRET fluorescence; inhibition, % at 12.2 µM; hit rate 34% among 2,000;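 active means mean inhibition across triplicates above the hit cutoff set in the earlier primary screen, cut at about 19% in these data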;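 further: 0% = enzyme with DMSO and 100% = DMSO wells lacking enzyme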
BODIPY interf: 535nm fluorescence interference, HGIII-sPLA2 counter-screen; shares compounds with HGIII-sPLA2 inh; BODIPY FL product fluorescence interference, QFRET; inhibition, % at 12.2 µM; hit rate 8.5% among 2,000;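 active means average inhibition above the solvent-only control mean plus 3 SD, cut at about 6% in these data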;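 further: 0% = DMSO with substrate plus product and 100% = DMSO with substrate alone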
* marks the source's active call; other numbers are inactive results; . = no result given. Sampled rows, rich in hits. Any-hit rate of the full collection: about 2.4%.

SMILES	VIM-2 inhibitor	IMP-1 inh	HGIII-sPLA2 inh	PfM18AAP inh-1	PfM18AAP inh-2	CTSL1 counter	hGIII sPLA2 conf	BODIPY interf
COc1ccc(-n2c(O)c(/C=C3\C=Nc4ccc(Br)cc43)c(=O)[nH]c2=O)cc1	-2.9	-3.3	-9.7	26.9	.	.	.	.
COc1cc(O)c2c(c1)/C=C/C[C@H](O)[C@H](O)C(=O)CCC[C@H](C)OC2=O	.	.	4.9	.	.	.	.	.
O=C1CC(c2ccccc2)CN1 (stereo unspecified)	-2.5	-2.3	24.2*	-0.3	.	.	2.9	-2.8
O=c1c2ccccc2nc(/C=C/c2ccc(O)c(O)c2)n1-c1ccccc1	-0.2	-3.2	18.4	63.2*	41.3*	-0.1	.	.
Nc1ccc(-c2ccc(N)cc2)cc1	.	.	19.2*	.	.	.	17.1	-3.5
CC(=NCc1ccco1)c1c(O)n(C)c(=O)n(C)c1=O	-1.9	-1.7	7.5	-1.8	.	.	.	.
CCOC(=O)[C@@]12C(=O)C(=O)N[C@]1(c1ccccc1)C1OCCCC12 (stereo partly specified)	-0.7	-3.0	14.3	8.1	.	.	.	.
CC(C)CN1CCN(Cc2c(F)cccc2Cl)CC1CCO (stereo unspecified)	1.1	-1.4	0.9	2.0	.	.	.	.
CN(C)C1C(=O)C(C(N)=O)=C(O)C2(O)C(=O)C3=C(O)c4c(O)cccc4C(C)(O)C3CC12 (stereo unspecified)	-1.2	0.1	.	36.1*	-49.0	-5.0	.	.
C=CCn1c(O)c(C(CC)=Nc2ccc(N(C)C)cc2)c(=O)[nH]c1=O	-2.0	-1.8	-3.9	52.1*	-28.2	0.3	.	.
O=C1NC(=O)C(=Cc2ccccc2[N+](=O)[O-])C(=O)N1	.	.	5.4	.	.	.	.	.
O=c1[nH]c(=O)n(-c2ccc(F)cc2)c(O)c1/C=C1\C=Nc2ccccc21	1.9	2.3	4.5	32.0*	29.4*	-5.0	.	.
N#Cc1c(/N=C/c2ccc(O)cc2O)sc2c1C1CCN2CC1	-4.6	-4.6	-4.6	39.5*	12.3	6.9	.	.
O=C(C[N+]12CCC(CC1)C(OC(=O)c1ccccc1)C2)c1ccc([N+](=O)[O-])cc1 (stereo unspecified)	0.8	0.3	21.7*	-7.6	.	.	13.5	-20.9
O=c1[nH]c(=O)n(-c2ccccc2F)c(O)c1/C=C1\C=Nc2ccccc21	-4.5	-2.1	-4.6	42.5*	40.8*	-1.5	.	.
CCN(CC)P(=S)(c1c(C)nc2ccccn12)c1c(C)nc2ccccn12	0.2	-1.2	-0.1	31.7*	-14.9	-0.4	.	.
CCC(=NCc1ccco1)c1c(O)n(C)c(=O)n(C)c1=O	-0.8	-2.9	19.7*	1.7	.	.	-1.2	-7.0
O=c1c2ccccc2nc(/C=C/c2ccccc2)n1-c1ccc(O)cc1	-4.6	-2.1	-35.2	3.9	.	.	.	.
CCN(CC)c1ccc(N=Cc2c(O)n(-c3ccc(OC)cc3)c(=O)[nH]c2=O)cc1	-2.4	1.4	4.7	42.5*	-35.5	1.4	.	.
Cc1ccccc1CCNCc1ccc(Br)cc1	-2.0	-2.7	1.3	3.5	.	.	.	.
O=c1[nH]c(=O)n(Cc2ccccc2)c(O)c1/C=C1\C=Nc2ccccc21	0.3	-2.1	-12.5	8.8	.	.	.	.
COC12CCC3(CC1C(C)(O)C(C)(C)C)[C@H]1Cc4ccc(O)c5c4[C@@]3(CCN1CC1CC1)C2O5 (stereo partly specified)	.	.	-41.1	.	.	.	.	.
C[C@]12CCC3C(CC[C@H]4C[C@H](O)CC[C@]34C)C1CC(=O)[C@@H]2O (stereo partly specified)	.	.	1.3	.	.	.	.	.
c1ccc2c3c([nH]c2c1)CNCC3	-0.5	-1.5	23.5*	-7.0	.	.	18.0	-6.9
CCN(CC)c1ccc(N=Cc2c(O)n(-c3ccc(Cl)cc3)c(=O)[nH]c2=O)cc1	-1.3	-2.1	3.7	2.9	.	.	.	.
SMILES	VIM-2 inhibitor	IMP-1 inh	HGIII-sPLA2 inh	PfM18AAP inh-1	PfM18AAP inh-2	CTSL1 counter	hGIII sPLA2 conf	BODIPY interf
c1ccc(-c2cc(-c3ccccc3)[n+](-c3ccccc3)c(-c3ccccc3)c2)cc1	1.9	0.6	5.7	6.8	.	.	.	.
CN(C)c1ccc(-[n+]2c(-c3ccccc3)cc(-c3ccccc3)cc2-c2ccccc2)cc1	-4.2	-2.9	22.2*	7.9	.	.	27.2*	-37.4
CC1CC2(C)C(CCC3C2CCC2(C)C(OP(=O)(N4CC4)N4CC4)CCC32)CC1=O (stereo unspecified)	.	.	24.7*	.	.	.	-1.2	-24.8
CCOc1c(P(=S)(N(C)C)N(C)C)c(C)nn1-c1ccccc1	-2.0	-3.2	-1.9	0.0	.	.	.	.
Cc1nc2ccc(P(=O)(O)O)cc2s1	-2.0	-3.0	.	49.5*	9.5	0.0	.	.
CC(C)C12CN3CCN(CC(C3)/C1=N\O)C2	-3.9	-1.6	3.5	-12.6	.	.	.	.
O=c1ccc2cc(O[C@@H]3O[C@@H](CO)[C@H](O)[C@@H](O)[C@@H]3O)c(O)cc2o1	1.8	0.9	16.7	32.2*	-9.8	6.9	.	.
N#CC1(c2ccccc2)CCN(C2CC(=O)N(c3ccc4c(c3)OCO4)C2=O)CC1 (stereo unspecified)	-1.5	-2.8	2.4	3.5	.	.	.	.
COc1ccccc1N1CCN(Cc2ccc(F)cc2)CC1	-3.4	-2.1	3.3	1.2	.	.	.	.
O=C1CN=C(c2ccccc2F)c2cc(Cl)ccc2N1	0.7	-1.6	19.3*	1.9	.	.	-1.9	-6.8
O=C1NC(=O)C(=Cc2cc3c(cc2[N+](=O)[O-])OCO3)C(=O)N1	0.1	-2.5	-1.0	39.9*	-39.0	0.4	.	.
Cc1cc(N2CCNC[C@H]2C)ccc1N1CCN[C@@H](C)C1	.	.	2.8	.	.	.	.	.
O=c1[nH]c(=S)n(C2CC2)c(O)c1/C=N/Nc1ccccc1	-2.5	-3.3	21.8*	12.4	.	.	15.9	-4.1
C=CCn1c(O)c(C=Nc2ccc(N(CC)CC)cc2)c(=O)[nH]c1=O	-4.5	5.3*	-1.8	50.1*	-28.6	1.1	.	.
O=C1NC(=S)NC(=O)C1c1ccccc1	.	.	8.5	.	.	.	.	.
O=C(C[N+]12CCC(CC1)C(CO)C2)c1ccc([N+](=O)[O-])cc1 (stereo unspecified)	-2.9	-2.5	3.6	-2.0	.	.	.	.
COc1ccc(NC(=S)NC(NC(=O)CF)C(Cl)(Cl)Cl)cc1[N+](=O)[O-] (stereo unspecified)	-1.0	-1.6	19.2*	-2.0	.	.	17.8	-3.1
C=CCn1c(O)c(C(CC)=Nc2ccc3c(c2)CCC3)c(=O)[nH]c1=O	-3.8	-0.6	2.6	2.6	.	.	.	.
CCOC(=O)[C@]12Cc3cc(OC)ccc3[C@H]1N(C(C)C)C(=O)c1cc(OC)ccc12	.	.	3.0	.	.	.	.	.
COc1ccccc1N1CCN(Cc2ccc(Cl)cc2Cl)CC1	-2.9	-1.7	20.8*	4.3	.	.	11.4	-9.2
Cc1cc(C(=O)N=Nc2c(O)n(C)c3ccccc23)c(C)o1	0.9	-0.4	22.5*	-0.1	.	.	1.1	-1.8
Cc1ccccc1-n1c(O)c(C=Nc2ccc(N(C)C)cc2)c(=O)[nH]c1=O	0.1	-5.6	-3.1	45.9*	-56.1	6.0	.	.

Bioassay records deposited in PubChem BioAssay by The Scripps Research Institute Molecular Screening Center.
